Converted amounts (≈) assume the structure as drawn.
Key:
Staphylococcus aureus = assay: Antimicrobial activity against Staphylococcus aureus UAMS1 incubated for 16 hrs by CLSI based method; assay type: functional; settings: UAMS1, 16 h
[1] = Inhibition of Staphylococcus aureus topoisomerase 4 assessed as reduction in decatenation of kDNA at 100 to 500 uM by gel electrophoresis method
Procedure, shortened: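 Compounds were in DMSO, with water or DMSO as vehicle controls. Reactions were stopped with STEB plus chloroform:isoamyl alcohol and run on 1% agarose TAE gels stained with ethidium bromide. IC50 was taken from densitometry against reactions with and without enzyme.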

DNA gyrase = DNA gyrase (Staphylococcus aureus, UniProt P0A0K8+P20831); assay: Inhibition of Staphylococcus aureus DNA gyrase assessed as reduction in enzyme-catalyzed supercoiling of relaxed circular pBR322 DNA by agarose gel electrophoresis; assay type: protein-complex assay
Sequence of DNA gyrase (P0A0K8 whole entry): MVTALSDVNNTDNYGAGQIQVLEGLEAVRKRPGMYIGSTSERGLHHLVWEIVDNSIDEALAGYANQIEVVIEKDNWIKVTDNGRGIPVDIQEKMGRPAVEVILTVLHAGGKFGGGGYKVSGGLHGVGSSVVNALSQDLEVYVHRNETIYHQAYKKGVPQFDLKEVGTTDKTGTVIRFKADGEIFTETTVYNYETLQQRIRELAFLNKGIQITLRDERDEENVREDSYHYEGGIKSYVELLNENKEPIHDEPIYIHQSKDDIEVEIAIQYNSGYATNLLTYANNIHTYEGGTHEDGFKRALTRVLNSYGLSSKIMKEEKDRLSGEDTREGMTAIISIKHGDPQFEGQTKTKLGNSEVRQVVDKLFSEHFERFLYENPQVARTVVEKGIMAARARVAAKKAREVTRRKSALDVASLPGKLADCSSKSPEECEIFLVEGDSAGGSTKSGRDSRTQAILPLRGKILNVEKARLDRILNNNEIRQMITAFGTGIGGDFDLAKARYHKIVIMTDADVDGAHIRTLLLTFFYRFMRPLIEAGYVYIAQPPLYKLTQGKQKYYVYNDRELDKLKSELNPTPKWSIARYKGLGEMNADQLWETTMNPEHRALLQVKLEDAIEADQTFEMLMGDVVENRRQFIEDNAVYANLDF
Sequence of DNA gyrase (P20831 whole entry): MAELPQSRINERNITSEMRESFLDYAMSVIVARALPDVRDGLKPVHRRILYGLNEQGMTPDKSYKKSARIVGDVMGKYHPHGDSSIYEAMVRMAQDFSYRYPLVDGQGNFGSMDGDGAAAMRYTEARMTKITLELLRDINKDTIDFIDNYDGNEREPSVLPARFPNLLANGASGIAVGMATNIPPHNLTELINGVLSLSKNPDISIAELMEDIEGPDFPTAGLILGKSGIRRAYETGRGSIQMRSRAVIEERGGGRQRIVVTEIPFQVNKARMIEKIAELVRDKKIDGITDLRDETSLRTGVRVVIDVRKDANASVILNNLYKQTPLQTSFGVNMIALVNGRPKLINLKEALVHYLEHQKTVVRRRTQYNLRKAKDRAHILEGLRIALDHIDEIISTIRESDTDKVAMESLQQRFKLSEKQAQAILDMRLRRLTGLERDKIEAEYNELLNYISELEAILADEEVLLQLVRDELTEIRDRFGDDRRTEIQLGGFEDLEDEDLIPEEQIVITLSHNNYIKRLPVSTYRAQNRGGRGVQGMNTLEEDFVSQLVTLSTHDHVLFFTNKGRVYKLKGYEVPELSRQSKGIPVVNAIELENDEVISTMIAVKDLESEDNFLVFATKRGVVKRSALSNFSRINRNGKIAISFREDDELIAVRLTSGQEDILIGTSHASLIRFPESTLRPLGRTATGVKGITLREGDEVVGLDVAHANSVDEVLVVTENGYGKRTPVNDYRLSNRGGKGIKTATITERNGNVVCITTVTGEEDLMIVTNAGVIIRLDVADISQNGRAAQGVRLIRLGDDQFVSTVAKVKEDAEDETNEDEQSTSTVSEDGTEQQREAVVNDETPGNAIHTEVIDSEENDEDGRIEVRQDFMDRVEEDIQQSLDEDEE
Procedure, shortened: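 Recombinant S. aureus gyrase kit, 0.5 U enzyme, relaxed pBR322 (250 ng/μL) in 40 mM HEPES·KOH pH 7.6, 10 mM Mg acetate, 10 mM DTT, 2 mM ATP, 500 mM K glutamate, 0.5 mg/mL albumin; 37 °C, 30 min.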

SMILES	MIC (Staphylococcus aureus) [µg/mL]	IC50 [1] [µM]	IC50 (DNA gyrase) [µM]
OC(c1ccccc1)(c1ccccc1)C1CCN(Cc2cccc(C(F)(F)F)c2)CC1	> 256	–	–
OC(CCCN1CCC(C(O)(c2ccccc2)c2ccccc2)CC1)c1ccc(-c2ccccc2)cc1 (stereo not drawn)	8 (≈ 16.3 µM)	100	13
OC(CCCN1CCC(C(O)(c2ccccc2)c2ccccc2)CC1)c1ccc(Cl)cc1 (stereo not drawn)	64 (≈ 142 µM)	> 333	133
CC(C)(C)c1ccc(CN2CCC(C(O)(c3ccccc3)c3ccccc3)CC2)cc1	–	213	90
N#Cc1cccc(CN2CCC(C(O)(c3ccccc3)c3ccccc3)CC2)c1	> 256	–	–
CC(C)(C)c1ccc(C(=O)CCN2CCC(C(O)(c3ccccc3)c3ccccc3)CC2)cc1	32 (≈ 70.2 µM)	133	90
CC(C)(C(=O)O)c1ccc(C(O)CCCN2CCC(C(O)(c3ccccc3)c3ccccc3)CC2)cc1 (stereo not drawn) [FEXOFENADINE]	> 256	> 333	> 500
CC(C)(C)c1ccc(C(=O)CN2CCC(C(O)(c3ccccc3)c3ccccc3)CC2)cc1	> 256	247	–
CC(C)(C)c1ccc(CCCCN2CCC(C(O)(c3ccccc3)c3ccccc3)CC2)cc1	8 (≈ 17.6 µM)	320	93
COc1ccc(CN2CCC(C(O)(c3ccccc3)c3ccccc3)CC2)cc1	128 (≈ 330 µM)	–	–
CC(C)(C)c1ccc(CCN2CCC(C(O)(c3ccccc3)c3ccccc3)CC2)cc1	8 (≈ 18.7 µM)	147	93
CC(C)(C)c1ccc(C(=O)CCCN2CCC(C(O)(c3ccccc3)c3ccccc3)CC2)cc1 [TERFENADONE]	8 (≈ 17 µM)	110	–
OC(c1ccccc1)(c1ccccc1)C1CCN(Cc2ccc(-c3ccsc3)cc2)CC1	16 (≈ 36.4 µM)	–	–
COC(=O)C(C)(C)c1ccc(C(O)CCCN2CCC(C(O)(c3ccccc3)c3ccccc3)CC2)cc1 (stereo not drawn)	> 256	> 333	> 500
OC(c1ccccc1)(c1ccccc1)C1CCN(CCc2ccc(-c3ccncc3)cc2)CC1	32 (≈ 71.3 µM)	227	93
OC(c1ccccc1)(c1ccccc1)C1CCN(CCc2ccc(-c3cccnc3)cc2)CC1	32 (≈ 71.3 µM)	280	250
O=C(O)c1ccccc1CN1CCC(C(O)(c2ccccc2)c2ccccc2)CC1	> 256	–	–
CC(C)(C)c1ccccc1CN1CCC(C(O)(c2ccccc2)c2ccccc2)CC1	> 256	–	–
O=[N+]([O-])c1ccc(CCN2CCC(C(O)(c3ccccc3)c3ccccc3)CC2)cc1	64 (≈ 154 µM)	> 333	263
CC(C)c1ccc(CN2CCC(C(O)(c3ccccc3)c3ccccc3)CC2)cc1	32 (≈ 80.1 µM)	–	–
OC(c1ccccc1)(c1ccccc1)C1CCN(Cc2ccc(F)cc2)CC1	> 256	–	–
CC(C)c1ccc(C(O)CCCN2CCC(C(O)(c3ccccc3)c3ccccc3)CC2)cc1 (stereo not drawn)	32 (≈ 69.9 µM)	273	–
OC(c1ccccc1)(c1ccccc1)C1CCN(CCc2ccc(Br)cc2)CC1	16 (≈ 35.5 µM)	260	247

SMILES	MIC (Staphylococcus aureus) [µg/mL]	IC50 [1] [µM]	IC50 (DNA gyrase) [µM]
OC(c1ccccc1)(c1ccccc1)C1CCN(Cc2ccc(-c3cccs3)cc2)CC1	32 (≈ 72.8 µM)	–	–
OC(CCCN1CCC(C(O)(c2ccccc2)c2ccccc2)CC1)c1ccc(Br)cc1 (stereo not drawn)	32 (≈ 64.7 µM)	> 333	> 500
OC(c1ccccc1)(c1ccccc1)C1CCN(Cc2ccc(-c3ccoc3)cc2)CC1	32 (≈ 75.6 µM)	–	–
OC(c1ccccc1)(c1ccccc1)C1CCN(Cc2ccc(-c3ccco3)cc2)CC1	32 (≈ 75.6 µM)	–	–
Cc1ccc(C(O)CCCN2CCC(C(O)(c3ccccc3)c3ccccc3)CC2)cc1 (stereo not drawn)	128 (≈ 298 µM)	> 333	> 500
OC(c1ccccc1)(c1ccccc1)C1CCN(CCc2ccc(Cl)cc2)CC1	32 (≈ 78.8 µM)	267	260
CC(C)(C)c1ccc(C(O)CCN2CCC(C(O)(c3ccccc3)c3ccccc3)CC2)cc1 (stereo not drawn)	8 (≈ 17.5 µM)	333	133
OC(c1ccccc1)(c1ccccc1)C1CCN(Cc2ccccc2F)CC1	> 256	–	–
OC(c1ccccc1)(c1ccccc1)C1CCN(Cc2ccccc2-c2ccccc2)CC1	> 256	–	–
Cc1ccc(CN2CCC(C(O)(c3ccccc3)c3ccccc3)CC2)cc1	128 (≈ 345 µM)	–	–
CC(C)(C)c1ccc(C(O)CCCN2CCC(C(O)c3ccccc3)CC2)cc1 (stereo not drawn)	> 256	–	> 333
COC(=O)c1ccccc1CN1CCC(C(O)(c2ccccc2)c2ccccc2)CC1	> 256	–	–
N#Cc1ccc(CN2CCC(C(O)(c3ccccc3)c3ccccc3)CC2)cc1	> 256	–	–
CC(C)(C)c1ccc(CCN2CCC(C(O)(c3ccccc3)c3ccccc3)CC2)cn1	64 (≈ 149 µM)	–	> 333
Cc1ccccc1CN1CCC(C(O)(c2ccccc2)c2ccccc2)CC1	128 (≈ 345 µM)	–	–
OC(c1ccccc1)(c1ccccc1)C1CCN(Cc2ccc(C(F)(F)F)cc2)CC1	> 256	–	–
OC(c1ccccc1)(c1ccccc1)C1CCN(Cc2cccc(F)c2)CC1	128 (≈ 341 µM)	–	–
O=C(O)c1ccc(CN2CCC(C(O)(c3ccccc3)c3ccccc3)CC2)cc1	> 256	–	–
OC(c1ccccc1)(c1ccccc1)C1CCN(Cc2ccccc2C(F)(F)F)CC1	> 256	–	–
CC(C)(C)c1ccc(C(O)CCCN2CCC(C(c3ccccc3)c3ccccc3)CC2)cc1 (stereo not drawn)	8 (≈ 17.6 µM)	–	–
CC(C)(C)c1ccccc1CCN1CCC(C(O)(c2ccccc2)c2ccccc2)CC1	16 (≈ 37.4 µM)	–	–
CC(C)(C)c1cccc(CN2CCC(C(O)(c3ccccc3)c3ccccc3)CC2)c1	32 (≈ 77.4 µM)	–	–
O=C(O)c1cccc(CN2CCC(C(O)(c3ccccc3)c3ccccc3)CC2)c1	> 256	–	–

SMILES	MIC (Staphylococcus aureus) [µg/mL]	IC50 [1] [µM]	IC50 (DNA gyrase) [µM]
COC(=O)c1cccc(CN2CCC(C(O)(c3ccccc3)c3ccccc3)CC2)c1	> 256	–	–
OC(c1ccccc1)(c1ccccc1)C1CCN(Cc2cccc(-c3ccccc3)c2)CC1	64 (≈ 148 µM)	–	–
COc1ccc(CCN2CCC(C(O)(c3ccccc3)c3ccccc3)CC2)cc1	> 256	–	> 333
CC(C)(C)c1ccc(C(O)CCCN2CCC(Cc3ccccc3)CC2)cc1 (stereo not drawn)	> 256	–	> 333
COc1cccc(CN2CCC(C(O)(c3ccccc3)c3ccccc3)CC2)c1	128 (≈ 330 µM)	–	–
CC(C)(C)c1ccc(C(O)CN2CCC(C(O)(c3ccccc3)c3ccccc3)CC2)cc1 (stereo not drawn)	16 (≈ 36.1 µM)	100	–
OC(c1ccccc1)(c1ccccc1)C1CCN(Cc2ccc(-n3cccc3)cc2)CC1	32 (≈ 75.7 µM)	–	–
Cc1cccc(CN2CCC(C(O)(c3ccccc3)c3ccccc3)CC2)c1	128 (≈ 345 µM)	–	–
COc1ccccc1CN1CCC(C(O)(c2ccccc2)c2ccccc2)CC1	128 (≈ 330 µM)	–	–
CC(C)(C)c1ccc(C(O)CCCN2CCN(C(c3ccccc3)c3ccccc3)CC2)cc1 (stereo not drawn) [TRENIZINE]	> 256	–	–
CN(C)c1ccc(CCN2CCC(C(O)(c3ccccc3)c3ccccc3)CC2)cc1	> 256	–	> 333
N#Cc1ccccc1CN1CCC(C(O)(c2ccccc2)c2ccccc2)CC1	> 256	–	–
CC(C)(C)c1ccc(OCCCN2CCC(C(O)(c3ccccc3)c3ccccc3)CC2)cc1	–	> 333	100
Oc1ccc(CN2CCC(C(O)(c3ccccc3)c3ccccc3)CC2)cc1	128 (≈ 343 µM)	–	–
Oc1ccccc1CN1CCC(C(O)(c2ccccc2)c2ccccc2)CC1	64 (≈ 171 µM)	–	–
COC(=O)c1ccc(CN2CCC(C(O)(c3ccccc3)c3ccccc3)CC2)cc1	> 256	–	–
CC(C)(C)c1ccc([C@H](O)CCCN2CCC(C(O)(c3ccccc3)c3ccccc3)CC2)cc1 [R-TERFENADINE]	–	110	–
Oc1cccc(CN2CCC(C(O)(c3ccccc3)c3ccccc3)CC2)c1	> 256	–	–
OC(c1ccccc1)(c1ccccc1)C1CCN(CCc2ccc(F)cc2)CC1	128 (≈ 329 µM)	–	> 333
CC(C)(C)c1ccc([C@@H](O)CCCN2CCC(C(O)(c3ccccc3)c3ccccc3)CC2)cc1	–	100	–
CC1(c2ccc(CCN3CCC(C(O)(c4ccccc4)c4ccccc4)CC3)cc2)COC1	> 256	–	> 333
CC(C)(C)c1ccc(C(O)CCCN2CCC(=C(c3ccccc3)c3ccccc3)CC2)cc1 (stereo not drawn)	> 256	–	–
CC(C)(C)c1ccc(C(N)CCCN2CCC(C(O)(c3ccccc3)c3ccccc3)CC2)cc1 (stereo not drawn)	16 (≈ 34 µM)	> 333	–

— ChEMBL document CHEMBL3351553 (J Med Chem, 2014)
